Residues, ends and D or L forms follow the SMILES beside them. *: point of attachment. X1 = CCN(CC)C(=S)SCc1ccc(N*)cc1

Data set [1] addresses T1, Prostate-specific antigen (Homo sapiens, UniProt P07288).
T1 sequence (P07288 whole entry): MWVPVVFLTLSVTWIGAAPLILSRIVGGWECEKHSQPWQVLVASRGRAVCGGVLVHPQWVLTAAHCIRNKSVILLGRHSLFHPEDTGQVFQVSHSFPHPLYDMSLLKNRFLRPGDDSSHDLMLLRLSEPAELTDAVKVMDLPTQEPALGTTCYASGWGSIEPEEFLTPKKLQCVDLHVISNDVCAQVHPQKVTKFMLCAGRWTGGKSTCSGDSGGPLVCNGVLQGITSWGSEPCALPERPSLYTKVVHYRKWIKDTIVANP
As to the kind of experiment: Prodrug activation assessed as PSA-mediated (unknown origin) [4-[[(2S)-2-[[(2R)-2-amino-3-hydroxy-propanoyl]amino]-4-methyl-pentanoyl]amino]phenyl]methyl N,N-diethylcarbamodithioate metabolite formation in presence of CuSO4 by LC-MS analysis. The format is ADME. Put shortly:
(§1)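 Prodrug was incubated with 20 μg/mL PSA enzyme and sampled from 5 min to 48 h. Samples were analysed by HPLC at 254 nm, and products were assigned by mass spectrometry (m/z).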

For data set [2], the target named is T1, Prostate-specific antigen. As to the kind of experiment: Prodrug activation assessed as PSA-mediated (unknown origin) Cu(diethyldithiocarbamate)2 complex formation in presence of CuSO4 by LC-MS analysis. The class given is ADME. Put shortly:
as §1

For data set [3], the target named is T1, Prostate-specific antigen. In words: Prodrug activation assessed as PSA-mediated (unknown origin) Cu(diethyldithiocarbamate)2 complex formation in presence of leucine aminopeptidase and CuSO4 after 14.5 mins by LC-MS analysis. The class given is ADME.
For data set [4], the target named is T1, Prostate-specific antigen. In words: Prodrug activation assessed as PSA-mediated (unknown origin) Leu-PAB-DT metabolite formation measured up to 48 hrs by HPLC analysis. The class given is ADME. Put shortly:
(§2)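 Prodrug incubated with 20 μg/mL PSA enzyme; samples taken at 5 min, 1 h, 2 h, 4 h, 8 h, 24 h and 48 h. Monitored by HPLC at 254 nm as percent prodrug remaining. Cleavage product identity confirmed by mass spectrometry.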

The target of data set [5] is T1, Prostate-specific antigen. In words: Prodrug activation in human LNCAP cell lysates assessed as PSA-mediated peptide cleavage measured up to 4 hrs by HPLC analysis. The format is subcellular, Lysate. Put shortly: (§3)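 Prodrug incubated with LNCaP or PC3 cell lysate. Cleavage followed over time by HPLC, with caffeine as reference, for up to 48 h.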
Data set [6] concerns the target T2, Prostate-specific antigen (PSA) (Homo sapiens, UniProt P07288).
T2 sequence (P07288 whole entry): T1 sequence (P07288 whole entry)
In words: Stability assessed as PSA-mediated (unknown origin) compound cleavage by measuring parent compound remaining after 48 hrs by HPLC analysis. The class given is ADME. The following applies: prostate-specific antigen (PSA) enzyme, read-out: Stability. Put shortly: as §2

Data set [7] concerns the target T1, Prostate-specific antigen. In words: Prodrug activation assessed as PSA-mediated (unknown origin) diethyldithiocarbamate formation in presence of leucine aminopeptidase by LC-MS analysis. The class given is ADME.
A short description of data set [8]: Prodrug activation in human PC3 cell lysate assessed as peptide cleavage measured up to 48 hrs by HPLC analysis. The following applies: pc-3, 48 h. The format is subcellular. Put shortly:
as §3

The test system of a further data set is Prostatic carcinoma cell. In words: Antiproliferative activity against human prostate cancer cells assessed as reduction in cell viability after 24 hrs by resazurin dye based assay. The format is functional. Put shortly: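 LNCaP (PSA-expressing) and PC3 (PSA-non-expressing) cells were co-treated with prodrug plus 1 μM CuSO4. Proliferation was read by resazurin assay at 24 h, and IC50 was derived.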

Data set [9] is described as follows: Cytotoxicity against human prostate epithelial cells assessed as reduction in cell viability after 24 hrs by resazurin dye based assay. (In general: The colour change of resazurin is a common sign of viable cells or microbes.)
The target in data set [10] is T1, Prostate-specific antigen. In words: Prodrug activation assessed as PSA-mediated (unknown origin) 4-((R)-2-((R)-2-amino-3-hydroxypropanamido)-4-methylpentanamido)benzyl diethyl-carbamodithioate metabolite formation by HPLC analysis. The format is ADME. A digest of the protocol: as §2
For data set [11], the target named is T1, Prostate-specific antigen. As to the kind of experiment: Prodrug activation assessed as PSA-mediated (unknown origin) compound cleavage measured up to 8 hrs by HPLC analysis. Put shortly:
as §2

Data set [12] is described as follows: Prodrug activation in human PC3 cell lysate assessed as peptide cleavage measured up to 4 hrs by HPLC analysis. The class given is subcellular. Conditions: pc-3, 4 h. Put shortly:
as §3

As for `CCN(CC)C(=S)SCc1ccc(NC(=O)[C@H](CC(C)C)NC(=O)[C@H](CO)NC(=O)[C@H](Cc2ccc(O)cc2)NC(=O)[C@H](Cc2ccc(O)cc2)NC(=O)[C@H](CO)NC(=O)[C@H](CO)NC(=O)[C@H](CCCNC(=N)N)NC(=O)[C@H](N)CO)cc1`, the Drug metabolism entry is reported as “Metabolite_Detected” in data set [1] and “Metabolite_Notdetected” in [2].
With `CCN(CC)C(=S)SCc1ccc(NC(=O)[C@H](CC(C)C)NC(=O)[C@H](CO)NC(=O)[C@H](Cc2ccc(O)cc2)NC(=O)[C@H](Cc2ccc(O)cc2)NC(=O)[C@H](CO)NC(=O)[C@H](CO)NC(=O)[C@@H](N)CCCNC(=N)N)cc1` (H-RSSYYSL-X1), the Drug metabolism entry in data set [3] was “Metabolite_Detected”; in [4] it was “Metabolite_Detected”; in [5], 100%; in data set [7] it was “Metabolite_Notdetected”; in data set [8], “Metabolite_Notdetected”. In addition, the remaining at 48 h in data set [6] amounted to 30%.
Consider `CCN(CC)C(=S)SCc1ccc(NC(=O)CC[C@H](N)C(=O)O)cc1`, for which the IC50 with Prostatic carcinoma cell came out at 0.8 µM; in data set [9] it was 15 µM.
Consider `CCN(CC)C(=S)SCc1ccc(NC(=O)[C@H](CC(C)C)NC(=O)[C@H](CCC(N)=O)NC(=O)[C@H](CC(C)C)NC(=O)[C@H](CCCCN)NC(=O)[C@H](CO)NC(=O)[C@H](CO)NC(=O)[C@H](Cc2c[nH]cn2)NC(C)=O)cc1` (Ac-HSSKLQL-X1), for which the Drug metabolism result in data set [3] was “Metabolite_Detected”; in data set [5], 100%; in data set [10], “Metabolite_Detected”; in data set [7] it was “Metabolite_Notdetected”; in data set [11], 100%; in data set [12] it was greater than 50%.

Usually IC50 stands for the concentration needed to halve the response being measured.
